Laboratory results: ChEMBL document CHEMBL3588770, “Novel spirohydantoin derivative as a potent multireceptor-active antipsychotic and antidepressant agent” (Bioorg Med Chem, 2015)

What was measured:
[1] = molecular target: T1, 5-hydroxytryptamine receptor 1A (Rattus norvegicus, UniProt P19327); test: Displacement of [3H]-8-OH-DPAT from 5-HT1A receptor in rat hippocampal membrane by liquid scintillation analysis; assay type: cell membranes, Hippocampus
T1 sequence (P19327 whole entry): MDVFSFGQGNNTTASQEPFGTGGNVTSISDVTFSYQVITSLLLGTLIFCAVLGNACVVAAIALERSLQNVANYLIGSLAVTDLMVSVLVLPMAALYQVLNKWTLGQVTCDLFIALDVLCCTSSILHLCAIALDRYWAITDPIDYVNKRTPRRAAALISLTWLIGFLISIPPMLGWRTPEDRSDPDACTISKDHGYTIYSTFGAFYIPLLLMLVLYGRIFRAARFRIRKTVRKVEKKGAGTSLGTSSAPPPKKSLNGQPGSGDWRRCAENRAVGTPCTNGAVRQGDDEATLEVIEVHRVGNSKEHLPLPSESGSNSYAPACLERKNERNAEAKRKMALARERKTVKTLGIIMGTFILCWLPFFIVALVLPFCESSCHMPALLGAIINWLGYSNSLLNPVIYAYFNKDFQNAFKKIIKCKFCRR
In short: (§1)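 Native rat membranes were used: hippocampus with [3H]-8-OH-DPAT (170 Ci/mmol) and 5-HT for non-specific binding; cortex with [3H]-ketanserin (88.0 Ci/mmol) and methysergide; hypothalamus with [3H]-5-CT (34.5 Ci/mmol) and 5-HT. Compounds were tested in triplicate at 7–8 concentrations (10⁻¹¹–10⁻⁴ M). Read-out was liquid scintillation counting. Ki came from nonlinear regression with Cheng-Prusoff, as the mean of at least two experiments.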

[2] = molecular target: 5-hydroxytryptamine receptor 2A (Rattus norvegicus, UniProt P14842); test: Displacement of [3H]ketanserin from 5-HT2A receptor in rat cortical membrane by liquid scintillation analysis; assay type: cell membranes; in short: as §1
[3] = molecular target: T2, D(4) dopamine receptor (Homo sapiens) (UniProt P21917); test: Displacement of [3H]methylspiperione from human D4 receptor expressed in CHO cells at 1 uM by scintillation counting analysis; assay type: cell-based
T2 sequence (whole entry): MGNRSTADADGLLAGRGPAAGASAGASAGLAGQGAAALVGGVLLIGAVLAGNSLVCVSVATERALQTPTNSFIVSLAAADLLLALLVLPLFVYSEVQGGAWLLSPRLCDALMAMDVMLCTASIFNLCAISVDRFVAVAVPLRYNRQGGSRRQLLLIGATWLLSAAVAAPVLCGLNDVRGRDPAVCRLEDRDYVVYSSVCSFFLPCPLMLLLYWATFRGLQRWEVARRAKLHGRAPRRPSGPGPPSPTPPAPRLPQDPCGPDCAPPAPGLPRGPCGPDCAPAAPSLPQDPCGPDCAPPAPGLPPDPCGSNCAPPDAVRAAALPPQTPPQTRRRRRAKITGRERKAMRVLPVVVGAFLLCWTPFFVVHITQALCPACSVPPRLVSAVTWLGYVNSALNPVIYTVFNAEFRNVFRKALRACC
In short: (§2)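 Extended binding screen run by a contract lab. Receptors were cloned human: 5-HT1A, 5-HT2A, 5-HT2C and H1 in HEK-293 cells; D1, α1, α2C and M3 in CHO cells; 5-HT6/7 and D2/3/4 in CHO cells. Radioligand displacement was done at a single 1.0E-06 concentration in duplicate. Results are mean % inhibition of control specific binding.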

[4] = molecular target: Muscarinic acetylcholine receptor M3 (Homo sapiens) (UniProt P20309); test: Displacement of [3H]-4-DAMP from human muscarinic M3 receptor expressed in CHO cells at 1 uM by scintillation counting analysis; assay type: cell-based; in short: as §2
[5] = molecular target: D(2) dopamine receptor (Homo sapiens) (UniProt P14416); test: Antagonist activity at human recombinant D2 receptor expressed in HEK293 cells assessed as inhibition of dopamine-induced response at 1 uM; assay type: cell-based
In short: (§3)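 Functional assays run by a contract lab on CHO or HEK-293 cells stably expressing the human receptor. Read-out was intracellular cAMP, IP1 or Ca2+ release. A single test concentration of 1.0E-06 was used, in duplicate. Data are mean % of the control response.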

[6] = molecular target: T2, D(4) dopamine receptor (Homo sapiens); test: Antagonist activity at human recombinant D4 receptor expressed in CHO cells assessed as inhibition of dopamine-induced intracellular cAMP release at 1 uM by HTRF method; assay type: functional, cell-based; in short: as §3
[7] = molecular target: T3, 5-hydroxytryptamine receptor 1A (Homo sapiens) (UniProt P08908); test: Agonist activity at human recombinant 5HT1A receptor expressed in HEK293 cells at 1 uM; assay type: cell-based; in short: as §3
T3 sequence (whole entry): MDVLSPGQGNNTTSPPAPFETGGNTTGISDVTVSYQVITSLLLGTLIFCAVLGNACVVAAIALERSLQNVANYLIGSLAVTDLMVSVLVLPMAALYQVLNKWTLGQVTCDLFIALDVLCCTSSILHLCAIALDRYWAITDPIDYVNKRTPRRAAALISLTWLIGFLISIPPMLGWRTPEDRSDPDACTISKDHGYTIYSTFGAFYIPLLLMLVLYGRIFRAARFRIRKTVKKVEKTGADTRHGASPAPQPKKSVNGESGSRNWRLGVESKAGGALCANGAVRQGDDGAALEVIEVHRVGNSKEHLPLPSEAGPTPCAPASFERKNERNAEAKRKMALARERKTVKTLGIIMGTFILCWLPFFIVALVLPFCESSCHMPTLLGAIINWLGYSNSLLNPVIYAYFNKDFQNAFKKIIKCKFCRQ

[8] = molecular target: T3, 5-hydroxytryptamine receptor 1A (Homo sapiens); test: Antagonist activity at human recombinant 5HT1A receptor expressed in HEK293 cells assessed as inhibition of 8-OH-DPAT-induced response at 1 uM; assay type: cell-based; in short: as §3
[9] = molecular target: 5-hydroxytryptamine receptor 2A (Homo sapiens) (UniProt P28223); test: Agonist activity at human recombinant 5HT2A receptor expressed in HEK293 cells assessed as intracellular IP1 release at 1 uM by HTRF assay; assay type: functional, cell-based; in short: as §3
[10] = molecular target: 5-hydroxytryptamine receptor 7 (Homo sapiens) (UniProt P34969); test: Agonist activity at human recombinant 5HT7 receptor expressed in CHO cells assessed as intracellular cAMP release at 1 uM by HTRF assay; assay type: functional, cell-based; in short: as §3
[11] = molecular target: 5-hydroxytryptamine receptor 7 (Homo sapiens) (UniProt P34969); test: Antagonist activity at human recombinant 5HT7 receptor expressed in CHO cells assessed as inhibition of serotonin-induced intracellular cAMP release at 1 uM by HTRF assay; assay type: functional, cell-based; in short: as §3
[12] = molecular target: T4, Adrenergic receptor alpha-1 (Homo sapiens) (UniProt P35348+P25100+P35368); test: Agonist activity at human recombinant alpha1 adrenoceptor expressed in CHO cells at 1 uM; assay type: cell-based; in short: as §3
[13] = molecular target: T4, Adrenergic receptor alpha-1 (Homo sapiens); test: Antagonist activity at human recombinant alpha1 adrenoceptor expressed in CHO cells assessed as inhibition of agonist induced response at 1 uM; assay type: cell-based; in short: as §3
[14] = molecular target: Histamine H1 receptor (Homo sapiens) (UniProt P35367); test: Agonist activity at human recombinant H1 receptor expressed in HEK-293 cells assessed as intracellular Ca2+ release at 1 uM by fluorimetry; assay type: functional, cell-based; settings: HEK293; in short: as §3
[15] = molecular target: Histamine H1 receptor (Homo sapiens) (UniProt P35367); test: Antagonist activity at human recombinant H1 receptor expressed in HEK-293 cells assessed as inhibition of histamine-induced intracellular Ca2+ release at 1 uM by fluorimetry; assay type: functional, cell-based; settings: HEK293; in short: as §3

Chain of 5-hydroxytryptamine receptor 7 (Homo sapiens) (P34969 whole entry): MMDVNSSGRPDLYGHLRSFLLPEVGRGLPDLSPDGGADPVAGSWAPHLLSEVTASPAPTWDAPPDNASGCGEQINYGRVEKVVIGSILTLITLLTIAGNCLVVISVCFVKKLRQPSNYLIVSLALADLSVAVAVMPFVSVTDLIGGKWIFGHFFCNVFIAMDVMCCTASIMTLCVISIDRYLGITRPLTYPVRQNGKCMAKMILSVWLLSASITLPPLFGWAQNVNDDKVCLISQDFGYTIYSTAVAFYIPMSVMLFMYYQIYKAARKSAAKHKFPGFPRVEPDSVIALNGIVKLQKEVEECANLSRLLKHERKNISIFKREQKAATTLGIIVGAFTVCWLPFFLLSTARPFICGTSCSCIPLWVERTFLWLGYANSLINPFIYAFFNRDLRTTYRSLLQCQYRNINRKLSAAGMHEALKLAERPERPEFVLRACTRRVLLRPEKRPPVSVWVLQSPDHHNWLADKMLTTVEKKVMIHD
Chain of Muscarinic acetylcholine receptor M3 (Homo sapiens) (P20309 whole entry, looked up): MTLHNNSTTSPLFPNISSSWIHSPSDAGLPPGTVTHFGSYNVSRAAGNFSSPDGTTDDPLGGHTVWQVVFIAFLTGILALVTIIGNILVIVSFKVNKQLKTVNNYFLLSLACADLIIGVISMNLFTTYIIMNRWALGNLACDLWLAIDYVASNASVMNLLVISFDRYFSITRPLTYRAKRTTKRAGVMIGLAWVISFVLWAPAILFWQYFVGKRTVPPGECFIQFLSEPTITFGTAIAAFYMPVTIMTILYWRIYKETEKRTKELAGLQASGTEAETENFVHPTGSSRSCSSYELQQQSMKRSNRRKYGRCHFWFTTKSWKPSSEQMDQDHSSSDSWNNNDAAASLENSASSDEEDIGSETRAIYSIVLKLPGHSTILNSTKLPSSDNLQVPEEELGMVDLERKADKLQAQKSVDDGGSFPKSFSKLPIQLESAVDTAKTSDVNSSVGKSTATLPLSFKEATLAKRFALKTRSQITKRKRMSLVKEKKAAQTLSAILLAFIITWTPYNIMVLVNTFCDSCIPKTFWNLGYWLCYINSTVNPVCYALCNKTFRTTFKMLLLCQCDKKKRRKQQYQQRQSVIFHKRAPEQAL
Chain of 5-hydroxytryptamine receptor 2A (P14842 whole entry): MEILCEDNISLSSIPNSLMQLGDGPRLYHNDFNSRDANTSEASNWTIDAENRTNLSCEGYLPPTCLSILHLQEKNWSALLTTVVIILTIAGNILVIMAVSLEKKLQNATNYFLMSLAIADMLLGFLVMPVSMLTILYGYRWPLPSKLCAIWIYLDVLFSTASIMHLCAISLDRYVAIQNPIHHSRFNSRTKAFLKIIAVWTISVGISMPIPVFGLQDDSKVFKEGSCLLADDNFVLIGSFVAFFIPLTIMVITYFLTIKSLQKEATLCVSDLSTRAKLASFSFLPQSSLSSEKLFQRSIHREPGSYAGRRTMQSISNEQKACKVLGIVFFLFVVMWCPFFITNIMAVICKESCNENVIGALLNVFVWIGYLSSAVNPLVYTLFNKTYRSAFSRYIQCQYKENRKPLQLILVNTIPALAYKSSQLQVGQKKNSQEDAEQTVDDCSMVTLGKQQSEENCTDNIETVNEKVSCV
Chain of Histamine H1 receptor (Homo sapiens) (P35367 whole entry): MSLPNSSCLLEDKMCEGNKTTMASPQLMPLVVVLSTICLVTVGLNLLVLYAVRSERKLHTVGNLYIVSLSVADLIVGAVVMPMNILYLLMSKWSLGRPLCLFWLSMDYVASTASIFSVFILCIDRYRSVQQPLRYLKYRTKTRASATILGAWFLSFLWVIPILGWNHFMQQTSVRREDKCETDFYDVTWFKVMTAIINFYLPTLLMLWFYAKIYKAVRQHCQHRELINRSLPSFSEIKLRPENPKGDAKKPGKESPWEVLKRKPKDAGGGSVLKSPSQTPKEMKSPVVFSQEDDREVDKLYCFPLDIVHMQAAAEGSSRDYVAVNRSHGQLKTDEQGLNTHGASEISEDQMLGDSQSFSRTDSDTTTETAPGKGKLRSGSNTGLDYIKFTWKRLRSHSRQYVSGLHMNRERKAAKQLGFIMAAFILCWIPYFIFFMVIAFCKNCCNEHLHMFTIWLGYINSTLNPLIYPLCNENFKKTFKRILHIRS
Chain of D(2) dopamine receptor (Homo sapiens) (P14416 whole entry): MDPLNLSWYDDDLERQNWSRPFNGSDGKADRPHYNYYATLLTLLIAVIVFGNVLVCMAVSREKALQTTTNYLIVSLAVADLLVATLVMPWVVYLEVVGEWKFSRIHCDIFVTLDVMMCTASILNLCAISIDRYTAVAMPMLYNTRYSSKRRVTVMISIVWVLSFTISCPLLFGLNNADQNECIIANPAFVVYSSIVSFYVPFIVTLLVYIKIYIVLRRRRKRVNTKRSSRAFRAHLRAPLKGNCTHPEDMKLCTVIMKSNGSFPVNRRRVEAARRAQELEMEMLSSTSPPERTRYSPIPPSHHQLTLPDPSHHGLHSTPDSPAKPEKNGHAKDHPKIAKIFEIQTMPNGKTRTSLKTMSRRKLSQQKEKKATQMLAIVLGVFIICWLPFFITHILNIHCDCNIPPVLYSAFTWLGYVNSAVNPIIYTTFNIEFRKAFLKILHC
Chain of 5-hydroxytryptamine receptor 2A (Homo sapiens) (P28223 whole entry): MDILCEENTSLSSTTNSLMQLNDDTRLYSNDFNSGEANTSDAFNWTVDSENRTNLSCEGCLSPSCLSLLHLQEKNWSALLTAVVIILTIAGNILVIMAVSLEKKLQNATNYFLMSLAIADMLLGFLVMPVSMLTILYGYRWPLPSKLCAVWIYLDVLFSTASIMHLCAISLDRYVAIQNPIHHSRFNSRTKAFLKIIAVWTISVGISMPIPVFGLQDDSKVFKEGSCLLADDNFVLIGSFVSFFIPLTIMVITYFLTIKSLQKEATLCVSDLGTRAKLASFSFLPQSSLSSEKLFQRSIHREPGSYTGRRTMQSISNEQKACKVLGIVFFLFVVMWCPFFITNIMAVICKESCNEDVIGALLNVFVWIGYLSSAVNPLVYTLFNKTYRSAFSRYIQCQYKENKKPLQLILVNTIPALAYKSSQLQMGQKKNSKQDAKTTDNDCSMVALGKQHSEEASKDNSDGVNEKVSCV

Row | SMILES | Ki [1] | Ki [2] | inhibition [3] | inhibition [4] | inhibition [5] | inhibition [6] | Activity [7] | inhibition [8] | Activity [9] | Activity [10] | inhibition [11] | Activity [12] | inhibition [13] | Activity [14] | inhibition [15]
1 | COc1ccccc1N1CCN(CCCCN2C(=O)NC3(CCc4ccccc43)C2=O)CC1 (stereo not drawn) | 0.0026 µM | 0.098 µM | 95% | 5% | 85% | 75% | 37% | 102% | 1% | 6% | 28% | 2% | 95% | -2% | 58%
2 | COc1ccccc1N1CCN(CCCCN2C(=O)NC3(CCCc4ccccc43)C2=O)CC1 (stereo not drawn) | 0.0022 µM | 0.059 µM | 98% | -6% | 91% | 84% | 26% | 101% | 0% | 6% | 43% | 1% | 94% | -2% | 63%
3 | O=C1NC2(CCc3ccccc32)C(=O)N1CCCCN1CCN(c2cccc(Cl)c2)CC1 (stereo not drawn) | 0.012 µM | 0.021 µM | 90% | 5% | – | – | – | – | – | – | – | – | – | – | –
4 | O=C1NC2(CCCc3ccccc32)C(=O)N1CCCCN1CCN(c2cccc(Cl)c2)CC1 (stereo not drawn) | 0.015 µM | 0.027 µM | 93% | 3% | – | – | – | – | – | – | – | – | – | – | –
